Assay results reported in ChEMBL document CHEMBL2040760, “Synthesis and biological evaluation of novel (-)-Cercosporamide derivatives as potent selective PPARγ modulators” (Eur J Med Chem, 2012).
Converted amounts (≈) assume the structure as drawn. The source made the active and inactive calls. No cut-off for these calls is given here.

Legend:
[1] = target: T1, Peroxisome proliferator-activated receptor gamma (Homo sapiens, UniProt P37231); test: Modulation of full-length human pSG5-fused PPARgamma expressed in MG-63 cells co-expressing pGV-P2-PPRE after 24 hrs by luciferase reporter gene based transactivation assay; assay type: cell-based
T1 sequence (P37231 whole entry): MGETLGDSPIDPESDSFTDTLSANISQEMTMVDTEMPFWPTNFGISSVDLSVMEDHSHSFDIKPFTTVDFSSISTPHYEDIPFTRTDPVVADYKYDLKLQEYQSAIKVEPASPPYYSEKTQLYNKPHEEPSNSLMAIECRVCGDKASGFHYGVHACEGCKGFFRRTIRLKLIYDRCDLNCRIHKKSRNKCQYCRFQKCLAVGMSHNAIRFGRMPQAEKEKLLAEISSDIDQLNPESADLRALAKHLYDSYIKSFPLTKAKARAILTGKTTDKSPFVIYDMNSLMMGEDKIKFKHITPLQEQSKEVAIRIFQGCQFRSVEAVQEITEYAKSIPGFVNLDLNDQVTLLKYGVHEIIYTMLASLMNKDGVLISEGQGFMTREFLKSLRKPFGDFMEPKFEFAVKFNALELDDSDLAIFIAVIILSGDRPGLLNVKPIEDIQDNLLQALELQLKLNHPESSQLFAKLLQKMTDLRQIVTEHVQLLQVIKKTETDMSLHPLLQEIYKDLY
Outline: (§1)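 MG-63 cells transiently co-transfected (Lipofectamine, 4 h, serum- and antibiotic-free) with pSG5-hPPARγ and pGV-P2-PPRE luciferase reporter, replated at 40,000 cells/well. After 24 h and medium change, exposed to graded compound concentrations for 20 h. Luciferase luminescence read as the output.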

[2] = target: T2, Peroxisome proliferator-activated receptor gamma (Homo sapiens) (UniProt P37231); test: Modulation of full-length human pSG5-fused PPARgamma expressed in MG-63 cells co-expressing pGV-P2-PPRE after 24 hrs by luciferase reporter gene based transactivation assay relative to 5-(4-{[6-(4-hydroxy-3,5-dimethylphenoxy)-1-methyl-1H-benzimidazol- 2-yl]methoxy}benzyl)-1,3-thiazolidine-2,4-dione; assay type: cell-based; outline: as §1
T2 sequence (whole entry): T1 sequence (P37231 whole entry)

Rattus norvegicus [3] = test: Antidiabetic activity in po dosed Zucker diabetic fatty rat assessed as improvement in plasma lipids profiles administered qd for 12 days; assay type: functional, organism-based
Outline: (§2)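 Female ZDF rats, 5 weeks old on arrival, acclimatised over 1 week on MR-DBT chow with 10% lard. Randomised on Day -1 by BW, PG, insulin and blood indices. Once-daily oral gavage in 0.5% methylcellulose at 0.01–100 mg/kg for 12 days, n = 5. BW recorded daily. Tail-vein plasma taken Day 12 for glucose, TG, FFA and insulin kits. Dunnett vs vehicle.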

Rattus norvegicus [4] = test: Antidiabetic activity in Zucker diabetic fatty rat assessed as reduction of free fatty acids level at >1 mg/kg, po qd for 12 days; assay type: functional, organism-based; outline: as §2
[5] = target: T2, Peroxisome proliferator-activated receptor gamma (Homo sapiens); test: Modulation of human GAL4-fused PPARgamma LBD expressed in COS7 cells co-expressing pG5luc by luciferase reporter gene based transactivation assay relative to control; assay type: cell-based; details: COS-7
Outline: (§3)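 COS7 cells in DMEM with 10% FBS were transfected with pM-hPPARγ, pM-PPARα or pM-PPARδ (GAL4-LBD) plus pG5luc using Lipofectamine 2000, then reseeded and held about 24 h. Serial dilutions were added, with 0.1% DMSO as control, for about 24 h more. Read-out was luciferase luminescence. Mean ± S.E.M., n = 3.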

[6] = target: T3, Peroxisome proliferator-activated receptor delta (Homo sapiens) (UniProt Q03181); test: Modulation of human GAL4-fused PPARdelta LBD expressed in COS7 cells co-expressing pG5luc at 10 uM by luciferase reporter gene based transactivation assay; assay type: cell-based; details: COS-7; outline: as §3
T3 sequence (whole entry): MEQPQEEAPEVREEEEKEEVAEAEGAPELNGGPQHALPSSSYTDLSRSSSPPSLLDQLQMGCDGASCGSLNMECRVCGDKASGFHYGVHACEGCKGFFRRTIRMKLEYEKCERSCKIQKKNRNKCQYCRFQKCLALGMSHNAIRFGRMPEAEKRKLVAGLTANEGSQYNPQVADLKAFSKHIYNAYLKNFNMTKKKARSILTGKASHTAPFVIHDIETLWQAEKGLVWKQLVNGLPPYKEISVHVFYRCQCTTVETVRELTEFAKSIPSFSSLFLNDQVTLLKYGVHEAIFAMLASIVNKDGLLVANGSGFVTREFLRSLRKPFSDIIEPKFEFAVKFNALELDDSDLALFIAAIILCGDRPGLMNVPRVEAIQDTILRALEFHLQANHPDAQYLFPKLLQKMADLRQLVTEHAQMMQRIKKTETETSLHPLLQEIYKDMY

Rattus norvegicus [7] = test: Antidiabetic activity in Zucker diabetic fatty rat assessed as reduction of triglyceride level at 100 mg/kg, po qd for 12 days; assay type: functional, organism-based; design: dose 100 mg/kg; outline: as §2
[8] = target: T4, Peroxisome proliferator-activated receptor alpha (Homo sapiens) (UniProt Q07869); test: Modulation of human GAL4-fused PPARalpha LBD expressed in COS7 cells co-expressing pG5luc at 10 uM by luciferase reporter gene based transactivation assay; assay type: cell-based; details: COS-7; outline: as §3
T4 sequence (whole entry): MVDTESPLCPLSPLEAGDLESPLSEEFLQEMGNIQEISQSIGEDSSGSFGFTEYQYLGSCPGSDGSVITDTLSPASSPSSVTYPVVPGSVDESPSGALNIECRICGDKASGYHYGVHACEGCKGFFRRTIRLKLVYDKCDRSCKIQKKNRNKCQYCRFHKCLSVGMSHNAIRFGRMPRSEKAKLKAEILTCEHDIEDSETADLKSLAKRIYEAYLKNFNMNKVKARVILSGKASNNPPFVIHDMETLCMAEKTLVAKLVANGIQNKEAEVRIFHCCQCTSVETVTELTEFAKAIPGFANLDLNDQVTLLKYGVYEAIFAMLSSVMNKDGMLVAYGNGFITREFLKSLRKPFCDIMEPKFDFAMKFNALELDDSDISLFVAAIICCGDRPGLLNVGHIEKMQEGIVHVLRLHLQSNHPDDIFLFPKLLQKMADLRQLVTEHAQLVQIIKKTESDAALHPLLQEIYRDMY

Rattus norvegicus [9] = test: Toxicity in Zucker diabetic fatty rat assessed as increase in body weight at >1 mg/kg, po qd for 12 days; assay type: organism-based; details: in vivo, 288 h; outline: as §2
[10] = Total clearance in Fischer rat at 10 mg/kg, iv; assay type: ADME, organism-based; design: dose 10 mg/kg, route intravenous; details: in vivo
Outline: (§4)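 Male Fischer rats, fasted overnight, received the potassium salt at 10 mg/kg (5 mg/mL, 2 mL/kg). Vehicle was 20% HCO-60 in saline orally or 5% HCO-60 intravenously. Jugular-vein blood was taken and plasma drug measured by LC-MS/MS. Non-compartmental PK analysis; oral n = 4.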

Rattus norvegicus [11] = test: Toxicity in Wistar-Imamichi rat assessed as increase heart weight at 100 mg/kg, po qd for 14 days; assay type: organism-based; design: dose 100 mg/kg, route oral; details: in vivo, 336 h
Outline: (§5)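 Female Wistar–Imamichi rats, 7 weeks old on arrival, randomised by BW. Once-daily oral gavage in 0.5% methylcellulose for 14 days, n = 5, BW recorded daily. On Day 14, 0.05% Evans blue was given i.v. (0.1 mL/100 g) and aortic blood drawn at 10 min. Heart weighed. Plasma TCA-deproteinised, sonicated, A620 read, and plasma volume computed from an EB calibration curve.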

[12] = Solubility of the compound in JP2 at pH 6.8; assay type: physicochemical; details: JP2, pH 6.8
Outline: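 Solubility was measured in JP2 medium at pH 6.8.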

[13] = Oral bioavailability in Fischer rat at 10 mg/kg; assay type: ADME, organism-based; details: in vivo; outline: as §4
Rattus norvegicus [14] = test: Toxicity in Wistar-Imamichi rat assessed as increase in body weight at 30 to 100 mg/kg, po qd for 14 days; assay type: organism-based; design: dose 30-100 mg/kg, route oral; details: in vivo, 336 h; outline: as §5
Rattus norvegicus [15] = test: Toxicity in Wistar-Imamichi rat assessed as increase plasma volume at 100 mg/kg, po qd for 14 days; assay type: organism-based; design: dose 100 mg/kg, route oral; details: in vivo, 336 h; outline: as §5
Rattus norvegicus [16] = test: Antidiabetic activity in Zucker diabetic fatty rat assessed as reduction of non-fasting plasma glucose level at >1 mg/kg, po qd for 12 days; assay type: functional; outline: as §2
[17] = Terminal half life in Fischer rat at 10 mg/kg, iv; assay type: ADME, organism-based; design: dose 10 mg/kg, route intravenous; details: in vivo, read-out: beta t1/2 (converted); outline: as §4
[18] = target: T1, Peroxisome proliferator-activated receptor gamma; test: Modulation of human GAL4-fused PPARgamma LBD expressed in COS7 cells co-expressing pG5luc by luciferase reporter gene based transactivation assay; assay type: cell-based, COS-7; outline: as §3
Rattus norvegicus [19] = test: Toxicity in po dosed Wistar-Imamichi rat assessed as increase heart weight administered qd for 14 days; assay type: organism-based; details: in vivo, 336 h
Outline: (§6)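 Female Wistar–Imamichi rats (7 weeks old, acclimatized >1 week on FR2 chow), randomized by BW; n = 5/group. Oral gavage once daily in 0.5% methylcellulose, 100 mg/kg or 30–300 mg/kg, Days 0–13. BW recorded daily. On Day 14, heart weighed after Evans blue dosing and aortic blood draw under ether. Dunnett's or unpaired two-tailed t-test vs vehicle.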

Rattus norvegicus [20] = test: Antidiabetic activity in Zucker diabetic fatty rat assessed as reduction of triglyceride level at 1 to 100 mg/kg, po qd for 12 days; assay type: functional, organism-based
Outline: (§7)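 Female ZDF rats (5 weeks old on arrival, acclimatized >1 week on MR-DBT diet with 10% lard) randomized on Day -1 by BW, plasma glucose, insulin, Hct, Hb, RBC, MCV; n = 5/group. Oral gavage once daily in 0.5% methylcellulose, 0.01–100 mg/kg, Days 0–11. BW recorded daily; tail-vein plasma on Day 12 for glucose, TG, insulin, FFA; Dunnett's test vs vehicle.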

Rattus norvegicus [21] = test: Toxicity in Wistar-Imamichi rat assessed as increase in body weight at 300 mg/kg, po qd for 14 days; assay type: organism-based; design: dose 300 mg/kg, route oral; details: in vivo, 336 h; outline: as §6
Rattus norvegicus [22] = test: Toxicity in Zucker diabetic fatty rat assessed as increase in body weight at 0.1 mg/kg, po qd for 12 days; assay type: organism-based; design: dose 0.1 mg/kg, route oral; details: in vivo, 288 h; outline: as §7

Compound	EC50 [1] [nM]	Emax [2] [%]	also measured
COc1cc(O)c2c(c1C(=O)NCc1c(C)ccc3cc(Cl)ccc13)OC1=CC(O)=C(C(C)=O)C(=O)[C@]12C	56	26	
COc1cc(O)c2c(c1C(=O)NCc1c(C)ccc3cc(F)ccc13)OC1=CC(O)=C(C(C)=O)C(=O)[C@]12C	27	28	
CCc1cc(F)c2ccccc2c1CNC(=O)c1c(OC)cc(O)c2c1OC1=CC(O)=C(C(C)=O)C(=O)[C@]12C [listing 1 of 2 here]		38	Activity (Rattus norvegicus [3]): Dose-dependent effect; Activity (Rattus norvegicus [4]): Active; Emax [5]: 64%; Activity [6]: inactive; Activity (Rattus norvegicus [7]): Active; Activity [8]: inactive
COc1cc(O)c2c(c1C(=O)NCc1c(C)cc(F)c3ccccc13)OC1=CC(O)=C(C(C)=O)C(=O)[C@]12C	4.8	50	
COc1cc(O)c2c(c1C(=O)NCc1c(C)ccc3ccc(F)cc13)OC1=CC(O)=C(C(C)=O)C(=O)[C@]12C	65	40	
CCc1cc(F)c2ccccc2c1CNC(=O)c1c(OC)cc(O)c2c1OC1=CC([O-])=C(C(C)=O)C(=O)[C@]12C.[K+]			Activity (Rattus norvegicus [9]): Toxic; clearance [10]: 6.98 mL/min/kg; Activity (Rattus norvegicus [11]): Non-toxic; solubility [12]: 910 µg/mL; bioavailability [13]: 58%; Activity (Rattus norvegicus [14]): Toxic; Activity (Rattus norvegicus [15]): Non-toxic; Activity (Rattus norvegicus [16]): <200 mg/dL; half-life [17]: 4 h
COc1cc(O)c2c(c1C(=O)NCc1c(C)ccc3ccccc13)OC1=CC(O)=C(C(C)=O)C(=O)[C@]12C	28	47	
COc1cc(O)c2c(c1C(=O)NCc1c(C)ccc3c(Cl)cccc13)OC1=CC(O)=C(C(C)=O)C(=O)[C@]12C	170	59	
CCc1ccc2ccccc2c1CNC(=O)c1c(OC)cc(O)c2c1OC1=CC(O)=C(C(C)=O)C(=O)[C@]12C	3.7	39	
CCCc1ccc2ccccc2c1CNC(=O)c1c(OC)cc(O)c2c1OC1=CC(O)=C(C(C)=O)C(=O)[C@]12C	43	37	
COc1cc(O)c2c(c1C(=O)NCc1c(C)ccc3ccc(Cl)cc13)OC1=CC(O)=C(C(C)=O)C(=O)[C@]12C	4.9	44	
CCc1cc(F)c2ccccc2c1CNC(=O)c1c(OC)cc(O)c2c1OC1=CC(O)=C(C(C)=O)C(=O)[C@]12C [listing 2 of 2 here]	0.94		solubility [12]: 23 µg/mL (≈ 43.3 µM); EC50 [18]: 12 nM
COc1cc(O)c2c(c1C(=O)NCc1c(C)ccc3c(F)cccc13)OC1=CC(O)=C(C(C)=O)C(=O)[C@]12C	16	39	
COc1cc(O)c2c(c1C(=O)NCc1cccc3ccccc13)OC1=CC(O)=C(C(C)=O)C(=O)[C@]12C	180	47	
COc1cc(O)c2c(c1C(=O)NCc1c(C)cc(Cl)c3ccccc13)OC1=CC(O)=C(C(C)=O)C(=O)[C@]12C	22	57	
CN(CCOc1ccc(CC2SC(=O)NC2=O)cc1)c1ccccn1 (configuration not stated) [ROSIGLITAZONE]			Activity (Rattus norvegicus [19]): Dose-dependent effect; Activity (Rattus norvegicus [3]): Dose-dependent effect; Activity (Rattus norvegicus [4]): Active; Activity (Rattus norvegicus [20]): Active; Activity (Rattus norvegicus [21]): Non-toxic; Activity (Rattus norvegicus [22]): Toxic; Activity (Rattus norvegicus [16]): <200 mg/dL
CCCCc1ccc2ccccc2c1CNC(=O)c1c(OC)cc(O)c2c1OC1=CC(O)=C(C(C)=O)C(=O)[C@]12C	59	22	
